A short description of data set [1]: Antagonist activity at muscarinic acetylcholine receptor in guinea pig ileum assessed as inhibition of acetylcholine-induced contraction. In kind it is tissue-based, Cavia porcellus. A digest of the protocol:
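Ileum segments (~2 cm) from freshly killed guinea pigs in a 10-mL organ bath of Tyrode solution at 37 °C, air-bubbled. Isotonic contractions recorded. Acetylcholine dose-response curves run without and with antagonist. Affinity constants calculated from the dose ratio. Values are means of two to four separate experiments ± SD.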

Data set [2] in a line: Toxicity in ip dosed mouse. The data set is classed as organism-based. To be noted: in vivo. A digest of the protocol: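 Preliminary LD50 determination in mice given the drugs intraperitoneally.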
For data set [3], the species on record is Cavia porcellus. The experiment in a line: Competitive antagonist activity at muscarinic acetylcholine receptor in guinea pig ileum assessed as inhibition of acetylcholine-induced contraction at 1X10'-8 M. In kind it is tissue-based. A digest of the protocol:
(§1)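 Guinea pig ileum (~2 cm, freshly killed animals) in a 10-mL Tyrode bath at 37 °C, air-bubbled, isotonic lever recording. Acetylcholine dose-response curves recorded alone and with antagonist present at a single fixed concentration (1×10^-8 or 1.1×10^-8 M). The curves were compared for shift.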

The nature of data set [4]: Displacement of [3H]4-NMPB from muscarinic acetylcholine receptor in mouse brain. The data set is classed as tissue-based.
The species entered for data set [5] is Cavia porcellus. The data set is described as follows: Competitive antagonist activity at muscarinic acetylcholine receptor in guinea pig ileum assessed as inhibition of acetylcholine-induced contraction at 1.1X10'-8 M. The data set is classed as tissue-based. An outline of the steps: as §1

Where a name gives a salt, the structure may show the parent alone. Active and inactive are the calls of the source. The calls are words filed in the database; no cut-off is given here.

As usually defined, the Kd is the equilibrium constant for the complex coming apart. Take `CN1[C@@H]2CC[C@@H](C[C@H](OC(=O)C(CO)c3ccccc3)C2)N1C` (stereo not given in full): in data set [1], the Kd is 0.091 nM. As usually defined, the LD50 is the dose expected to kill half of the subjects tested. For the compound `CN1[C@@H]2CC[C@@H](C[C@H](OC(=O)C(CO)c3ccccc3)C2)N1C` (stereo in doubt; 1), in data set [2], the LD50 is 150 mg/kg. For the same compound, the equilibrium dissociation constant (Kd) in data set [1] stood at 1.7 nM. On to `CN1[C@@H]2CC[C@@H](C[C@H](OC(=O)C(CO)c3ccccc3)C2)N1C` (stereo in doubt; 2) [listing 1 of 2 here], for which, in data set [1], the Kd is 0.066 nM. `CN1[C@@H]2CC[C@@H](C[C@H](OC(=O)C(CO)c3ccccc3)C2)N1C` (stereo in doubt; 2) [listing 2 of 2 here]: in the data set filed under Cavia porcellus [3], the inhibition result is “Active”. For `CN1[C@@H]2CC[C@@H](C[C@H](OC(=O)C(CO)c3ccccc3)C2)N1C` (stereo in doubt; 4), the Kd in data set [1] was found to be 170 nM. With `CN1[C@@H]2CC[C@@H](C[C@H](OC(=O)C(CO)c3ccccc3)C2)N1C` (stereo in doubt; 5) [listing 1 of 2 here], the Kd in data set [4] is 2.1 nM; in data set [1], 1.6 nM.

In the case of `CN1[C@@H]2CC[C@@H](C[C@H](OC(=O)C(CO)c3ccccc3)C2)N1C` (stereo in doubt; 5) [listing 2 of 2 here], the inhibition entry in the data set listed under Cavia porcellus [5] was “Active”. For the compound `CN1[C@@H]2CC[C@H]1C[C@@H](OC(=O)C(CO)c1ccccc1)C2` (stereo not given in full) [ATROPINE SULFATE], the Kd in data set [1] amounted to 0.49 nM.

These data come from ChEMBL document CHEMBL3227925, “Structure-activity relationship in a new series of atropine analogues. 1. N,N'-Disubstituted 6,7-diazabicyclo[3.2.2]nonane derivatives” (J Med Chem, 1979).
